Here are results for eleven compounds from ChEMBL document CHEMBL2407025, “Antiplasmodial and cytotoxic flavans and diarylpropanes from the stems of Combretum griffithii” (J Nat Prod, 2013).

SMILES strings stand for the structures. The source made the active and inactive calls. The rule behind the calls is not given here.

For orientation: IC50 means the concentration needed to halve the response being measured.

In one assay the test system is MCF7. Kind of assay: Cytotoxicity against human MCF7 cells by colorimetric method. In kind it is functional, cell-based. A digest of the protocol:
(§1)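 Human epidermoid carcinoma KB, breast cancer MCF7 and small cell lung cancer NCI-H187 lines assayed by the Skehan colorimetric method. Test samples at a maximum final concentration of 50 μg/mL. Doxorubicin served as reference. Values are reported as IC50.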

A further assay relates to NCI-H187. Kind of assay: Cytotoxicity against human NCI-H187 cells by colorimetric method. In kind it is functional, cell-based. The method in brief: as §1
For the next assay, the system named is KB. Kind of assay: Cytotoxicity against human KB cells by colorimetric method. In kind it is functional, cell-based. The method in brief: as §1
Assay [1] has as its system Mycobacterium tuberculosis. Kind of assay: Antimycobacterial activity against Mycobacterium tuberculosis H37Ra at 50 ug/ml by MABA. In kind it is functional, organism-based. A digest of the protocol: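 M. tuberculosis H37Ra was tested in vitro by microplate Alamar Blue assay (MABA). 50 μg/mL was the highest test concentration. Isoniazid was run as the reference standard.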
For orientation: Alamar Blue is a resazurin reagent that responds to reducing activity.

Assay [2] deals with Plasmodium falciparum. Kind of assay: Antimalarial activity against Plasmodium falciparum K1 assessed as reduction in parasite growth measuring [3H]-hypoxanthine uptake at 10 ug/ml by microculture radioisotope technique. In kind it is functional, organism-based.
For assay [3], the system named is Plasmodium falciparum. Kind of assay: Antimalarial activity against Plasmodium falciparum K1 assessed as reduction in parasite growth measuring [3H]-hypoxanthine uptake by microculture radioisotope technique. Format: functional, organism-based. A digest of the protocol: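 P. falciparum K1 (multidrug-resistant) cultured in vitro by Trager–Jensen method. Growth inhibition read as [3H]-hypoxanthine uptake in a microculture radioisotope assay (Desjardins method). Samples tested up to a maximum final concentration of 10 μg/mL. IC50 taken as the concentration giving 50% reduction in parasite growth. Dihydroartemisinin served as reference.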

The mark [4] stands for this setting: Homo sapiens, MCF7, read-out: IC50.

With `COc1ccc2c(c1)O[C@H](c1ccc(O)c(OC)c1)CC2` [(2S)-4'-HYDROXY-7,3'-DIMETHOXYFLAVAN], the IC50 amounted to 88.4 µM in the assay on MCF7 (setting [4]), 60.2 µM in the assay on NCI-H187 and 97.9 µM with KB. Further, the result (in assay [1]; in the assay on Plasmodium falciparum [2]) was inactive.

Turning to `COc1cc(CCCc2c(OC)cc(O)cc2OC)ccc1O`, the IC50 in the assay with MCF7 (setting [4]) worked out at 64.2 µM; in the assay with NCI-H187, 96 µM; in the assay with KB, 49.3 µM. Moreover, the outcome (in assay [1]; with Plasmodium falciparum [2]) was inactive.

Consider `C[C@H]1[C@@H](O)O[C@@H]2O[C@@]3(C)CC[C@H]4[C@H](C)CC[C@@H]1[C@@]24OO3` [ARTENIMOL], for which the IC50 in the assay on Plasmodium falciparum [3] worked out at 0.00142 µM.

Take `COc1cc(OC)c2c(c1)O[C@H](c1ccc(O)c(O)c1)CC2` [(2S)-3',4'-DIHYDROXY-5,7-DIMETHOXYFLAVAN]: the IC50 in the assay with MCF7 (setting [4]) came to 49.1 µM; in the assay on NCI-H187, 10.4 µM; in the assay on KB it was 31.8 µM; in the assay on Plasmodium falciparum [3] it was 9.66 µM. In addition, in assay [1], the result was inactive.

As for `COc1cc([C@@H]2CCc3cc(OC)c(OC)cc3O2)ccc1O` [(2S)-4'-HYDROXY-6,7,3'-TRIMETHOXYFLAVAN], the IC50 result with MCF7 (mcf7) is “Not Active”; with NCI-H187, 125 µM; in the assay on KB it was 106 µM. Further, the result (in assay [1]; with Plasmodium falciparum [2]) was inactive.

As to `COc1cc(CCCc2cc(O)c(OC)cc2OC)ccc1O`, the IC50 in the assay with MCF7 (setting [4]) is 23.1 µM; with NCI-H187, 34.6 µM; in the assay with KB, 24.6 µM. The result (in assay [1]; with Plasmodium falciparum [2]) was inactive.

Consider `COc1cc(CCCc2cc(OC)c(O)c(OC)c2)ccc1O`, for which the IC50 was found to be 72 µM with MCF7 (setting [4]), 42.1 µM in the assay on NCI-H187, 46 µM with KB and 14.5 µM in the assay on Plasmodium falciparum [3]. Moreover, the result in assay [1] was inactive.

Regarding `COc1cc2c(cc1OC)O[C@H](c1ccc(O)c(O)c1)CC2` [(2S)-3',4'-DIHYDROXY-6,7-DIMETHOXYFLAVAN], the IC50 was found to be 75 µM with MCF7 (setting [4]), 51.4 µM in the assay on NCI-H187, 43.1 µM with KB and 15.7 µM in the assay on Plasmodium falciparum [3]. In addition, the result in assay [1] was inactive.

As to `COc1cccc2c1C(=O)c1c(O)c3c(c(O)c1C2=O)C[C@@](O)(C(=O)CO)C[C@@H]3O[C@H]1C[C@H](N)[C@H](O)[C@H](C)O1` [DOXORUBICIN], the IC50 amounted to 0.12 µM with NCI-H187 and 0.38 µM in the assay on KB.

Take `COc1cc2c(cc1O)CC[C@@H](c1ccc(O)c(O)c1)O2`: the IC50 was 110 µM in the assay on MCF7 (setting [4]), 72 µM with NCI-H187, 24.6 µM in the assay with KB and 13 µM in the assay on Plasmodium falciparum [3]. Moreover, the outcome in assay [1] was inactive.

For the compound `COc1cc([C@@H]2CCc3cc(O)c(OC)cc3O2)ccc1O`, the IC50 in the assay on MCF7 (setting [4]) was 90.1 µM; in the assay with NCI-H187, 76.5 µM; in the assay with KB, 69 µM. Also, the result (in assay [1]; with Plasmodium falciparum [2]) was inactive.
